Experimental data collected from several papers.
Protocols differ between the studies behind these lines.
HDAC8: Histone deacetylase 8 (HDAC8, Homo sapiens, UniProt Q9BY41)
BRD4 BD1: Bromodomain-containing protein 4, BD1 (BRD4, Homo sapiens, UniProt O60885)
murD: UDP-N-acetylmuramoylalanine--D-glutamate ligase (murD, Escherichia coli K-12, UniProt P14900)
KAT2B: Histone acetyltransferase KAT2B (KAT2B, Homo sapiens, UniProt Q92831)

SMILES	target	observed	mode	technique	concentration	quantity	value
Nc1ncnc2occ(-c3ccc(NC(=O)Nc4cc(C(F)(F)F)ccc4F)cc3)c12	Mitogen-activated protein kinase kinase kinase 4 (MAP3K4, Homo sapiens, UniProt Q9Y6R4)	cell-free assay	inhibitor		20 µM	remaining signal	1.6%
C[S+]([O-])c1ccc(-c2nc(-c3ccncc3)c(-c3ccc(F)cc3)[nH]2)cc1 (centres unmarked)	Tyrosine-protein kinase BAZ1B (BAZ1B, Homo sapiens, UniProt Q9UIG0)	thermal stability		DSF	10 µM	ΔTm	0.29 °C
CC[C@H](CC[C@@H](C)[C@H]1CC[C@H]2[C@@H]3CC=C4C[C@@H](O[C@@H]5O[C@H](CO)[C@@H](O)[C@H](O)[C@H]5O)CC[C@]4(C)[C@H]3CC[C@]12C)C(C)C	HDAC8	enzyme activity	inhibitor		10 µM	inhibition	-8.57%
Cn1nnc2ccc(NC(=O)c3cccc(C(=O)O)c3)cc21	BRD4 BD1	thermal stability		DSF	100 µM	ΔTm	2.8 °C
Cc1ccc(C(=O)Nc2ccc(CN3CCN(C)CC3)c(C(F)(F)F)c2)cc1C#Cc1cnc2cccnn12	Cyclin-dependent kinase 11B (CDK11B, Homo sapiens, UniProt P21127)	enzyme activity			23.5 nM	remaining activity	79%
CCCOc1ccc(OC)c(F)c1C(=O)c1ccc(C(=O)N[C@@H]2CNC[C@H]2NC(=O)c2ccc3[nH]ncc3c2)cc1	cGMP-dependent protein kinase 1 (PRKG1, Homo sapiens, UniProt Q13976)	enzyme activity	inhibitor		50 nM	remaining activity	22%
O=[N+]([O-])c1ccccc1S(=O)(=O)Oc1ccccc1C=NNS(=O)(=O)c1ccc2ccccc2c1	murD	enzyme activity	inhibitor	absorbance	50 µM	remaining activity	71%
Cc1cnc(Nc2ccc(OCCN3CCCC3)cc2)nc1Nc1cccc(S(=O)(=O)NC(C)(C)C)c1	Bromodomain-containing protein 4, BD2 (BRD4, Homo sapiens, UniProt O60885)	thermal stability		DSF	10 µM	ΔTm	3.11 °C
O=C(Nc1ccc(C=NNS(=O)(=O)c2ccc3ccccc3c2)cc1)c1cc([N+](=O)[O-])cc([N+](=O)[O-])c1	murD	enzyme activity	inhibitor	absorbance	100 µM	remaining activity	78%
Oc1ccc(-c2nc(-c3ccncc3)c(-c3ccc(F)cc3)[nH]2)cc1	BRD4 BD1	thermal stability		DSF	10 µM	ΔTm	0.55 °C
CC(C)[C@@H]1NC(=O)[C@@H]2CCCN2C(=O)[C@H](Cc2ccccc2)NC(=O)CSC[C@@H](C(=O)N[C@@H](Cc2ccc(O)cc2)C(N)=O)NC(=O)[C@H](Cc2c[nH]c3ccccc23)NC(=O)[C@H](CCCCN)NC(=O)[C@H](Cc2ccccc2)N(C)C(=O)[C@H](Cc2ccccc2)NC1=O	BRD4 BD1	thermal stability		DSF	50 µM	ΔTm	-0.52 °C
O=[N+]([O-])c1cccc(S(=O)(=O)Oc2ccccc2C=NNS(=O)(=O)c2ccc3ccccc3c2)c1	murD	enzyme activity	inhibitor	absorbance	50 µM	remaining activity	70%
Cc1cc2c(cc1N1C(=O)c3cccc4c(Cl)ccc(c34)C1=O)n(C)c(=O)n2C	KAT2B	thermal stability		DSF	10 µM	ΔTm	0.5 °C
O=[N+]([O-])c1cccc(COc2ccccc2C=NNS(=O)(=O)c2ccc3ccccc3c2)c1	murD	enzyme activity	inhibitor	absorbance	50 µM	remaining activity	70%
O=c1c(O)c(-c2ccc(O)c(O)c2)oc2cc(O)cc(O)c12	HDAC8	enzyme activity	inhibitor		10 µM	inhibition	68%
N#Cc1ccc(COc2ccccc2C=NNS(=O)(=O)c2ccccc2[N+](=O)[O-])cc1	murD	enzyme activity	inhibitor	absorbance	100 µM	remaining activity	86%
NS(=O)(=O)c1ccc(Nc2nc(-c3ccc(F)cc3)c3ccccc3n2)cc1	KAT2B	binding		competition with immobilised ligand	1 µM	remaining binding	80%
